Laboratory results: ChEMBL document CHEMBL4270541, “Synthesis and antimicrobial evaluation of amino sugar-based naphthoquinones and isoquinoline-5,8-diones and their halogenated compounds” (Eur J Med Chem, 2018)
≈ marks a conversion by molar mass, not a printed value. Calls of active or inactive are those of the source. The calls are words filed in the database; no cut-off is given here.

Assays:
Enterococcus faecalis = assay: Antimicrobial activity against Enterococcus faecalis INCQS 00234 ATCC 29212 assessed as zone of inhibition at 5 mg/ml after 18 to 24 hrs by disc diffusion method; assay type: functional; details: ATCC 29212 INCQS 00234, read-out: IZ
Staphylococcus aureus [1] = assay: Antimicrobial activity against Staphylococcus aureus INCQS 00015 ATCC 25923 assessed as zone of inhibition at 5 mg/ml after 18 to 24 hrs by disc diffusion method; assay type: functional; details: read-out: IZ
[2] = system: Staphylococcus epidermidis; assay: Antimicrobial activity against Staphylococcus epidermidis INCQS 00016 ATCC 12228 assessed as zone of inhibition at 5 mg/ml after 18 to 24 hrs by disc diffusion method; assay type: functional; details: ATCC 12228 INCQS 00016, read-out: IZ
Staphylococcus simulans [3] = assay: Antimicrobial activity against Staphylococcus simulans INCQS 00254 ATCC 27851 assessed as zone of inhibition at 5 mg/ml after 18 to 24 hrs by disc diffusion method; assay type: functional; details: read-out: IZ
Staphylococcus aureus [4] = assay: Antimicrobial activity against methicillin-resistant Staphylococcus aureus BMB9393 assessed as zone of inhibition at 5 mg/ml after 18 to 24 hrs by disc diffusion method; assay type: functional; details: read-out: IZ
Escherichia coli [5] = assay: Antimicrobial activity against Escherichia coli INCQS 00033 ATCC 25922 assessed as zone of inhibition at 5 mg/ml after 18 to 24 hrs by disc diffusion method; assay type: functional; details: ATCC 25922 INCQS 00033, read-out: IZ
Proteus mirabilis = assay: Antimicrobial activity against Proteus mirabilis INCQS 00095 ATCC 15290 assessed as zone of inhibition at 5 mg/ml after 18 to 24 hrs by disc diffusion method; assay type: functional; details: read-out: IZ
Klebsiella pneumoniae = assay: Antimicrobial activity against Klebsiella pneumoniae INCQS 00083 ATCC 4352 assessed as zone of inhibition at 5 mg/ml after 18 to 24 hrs by disc diffusion method; assay type: functional; details: read-out: IZ
Pseudomonas aeruginosa [6] = assay: Antimicrobial activity against Pseudomonas aeruginosa INCQS 00099 ATCC 27853 assessed as zone of inhibition at 5 mg/ml after 18 to 24 hrs by disc diffusion method; assay type: functional; details: read-out: IZ
Staphylococcus aureus [7] = assay: Ratio of MBC99.9 to MIC for Staphylococcus aureus INCQS 00015 ATCC 25923; assay type: functional
In short: (§1)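 MBC/MIC ratio from the 24 h, 37°C microdilution MIC and the agar-plating MBC (99.9% growth inhibition). A ratio ≤2 was classed as bactericidal and ≥4 as bacteriostatic.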

Staphylococcus aureus [8] = assay: Antimicrobial activity against Staphylococcus aureus INCQS 00015 ATCC 25923 after 24 hrs by microdilution assay; assay type: functional; details: INCQS 00015 ATCC 25923, 24 h
[9] = system: Staphylococcus epidermidis; assay: Antimicrobial activity against Staphylococcus epidermidis INCQS 00016 ATCC 12228 after 24 hrs by microdilution assay; assay type: functional; details: ATCC 12228 INCQS 00016, 24 h
Staphylococcus simulans [10] = assay: Antimicrobial activity against Staphylococcus simulans INCQS 00254 ATCC 27851 after 24 hrs by microdilution assay; assay type: functional; details: INCQS 00254 ATCC 27851, 24 h
Escherichia coli [11] = assay: Antimicrobial activity against Escherichia coli INCQS 00033 ATCC 25922 after 24 hrs by microdilution assay; assay type: functional; details: ATCC 25922 INCQS 00033, 24 h
Pseudomonas aeruginosa [12] = assay: Antimicrobial activity against Pseudomonas aeruginosa INCQS 00099 ATCC 27853 after 24 hrs by microdilution assay; assay type: functional; details: INCQS 00099 ATCC 27853, 24 h
Staphylococcus aureus [13] = assay: Antimicrobial activity against methicillin-resistant Staphylococcus aureus BMB9393 after 24 hrs by microdilution assay; assay type: functional; details: BMB9393, 24 h
[14] = system: Staphylococcus epidermidis; assay: Ratio of MBC99.9 to MIC for Staphylococcus epidermidis INCQS 00016 ATCC 12228; assay type: functional, ATCC 12228 INCQS 00016; in short: as §1
Staphylococcus aureus [15] = assay: Bactericidal activity against Staphylococcus aureus INCQS 00015 ATCC 25923 incubated for 24 hrs followed by transfer of microbial suspension to agar plates and measured after 24 hrs post transfer by resazurin dye-based colorimetric analysis; assay type: functional; details: INCQS 00015 ATCC 25923, 24 h, read-out: MBC99.9
In short: (§2)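 From MIC wells with no visible growth, 10 µL is transferred to agar plates and incubated 24 h at 37°C. MBC is the minimum concentration inhibiting 99.9% of growth. […] Triplicate.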

[16] = system: Staphylococcus epidermidis; assay: Bactericidal activity against Staphylococcus epidermidis INCQS 00016 ATCC 12228 incubated for 24 hrs followed by transfer of microbial suspension to agar plates and measured after 24 hrs post transfer by resazurin dye-based colorimetric analysis; assay type: functional; details: ATCC 12228 INCQS 00016, 24 h, read-out: MBC99.9
In short: (§3)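 For MBC, 10 µL from each clear MIC well was plated on agar and incubated 24 h at 37°C. MBC is the minimum concentration inhibiting 99.9% of growth. […] Triplicate.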

Staphylococcus simulans [17] = assay: Bactericidal activity against Staphylococcus simulans INCQS 00254 ATCC 27851 incubated for 24 hrs followed by transfer of microbial suspension to agar plates and measured after 24 hrs post transfer by resazurin dye-based colorimetric analysis; assay type: functional; details: INCQS 00254 ATCC 27851, 24 h, read-out: MBC99.9; in short: as §3
Staphylococcus aureus [18] = assay: Bactericidal activity against methicillin-resistant Staphylococcus aureus BMB9393 incubated for 24 hrs followed by transfer of microbial suspension to agar plates and measured after 24 hrs post transfer by resazurin dye-based colorimetric analysis; assay type: functional; details: BMB9393, 24 h, read-out: MBC99.9; in short: as §2
Escherichia coli [19] = assay: Bactericidal activity against Escherichia coli INCQS 00033 ATCC 25922 incubated for 24 hrs followed by transfer of microbial suspension to agar plates and measured after 24 hrs post transfer by resazurin dye-based colorimetric analysis; assay type: functional; details: ATCC 25922 INCQS 00033, 24 h, read-out: MBC99.9; in short: as §3
Pseudomonas aeruginosa [20] = assay: Bactericidal activity against Pseudomonas aeruginosa INCQS 00099 ATCC 27853 incubated for 24 hrs followed by transfer of microbial suspension to agar plates and measured after 24 hrs post transfer by resazurin dye-based colorimetric analysis; assay type: functional; details: INCQS 00099 ATCC 27853, 24 h, read-out: MBC99.9; in short: as §3
Staphylococcus simulans [21] = assay: Ratio of MBC99.9 to MIC for Staphylococcus simulans INCQS 00254 ATCC 27851; assay type: functional; in short: as §1
Staphylococcus aureus [22] = assay: Ratio of MBC99.9 to MIC for methicillin-resistant Staphylococcus aureus BMB9393; assay type: functional
In short: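 MBC (99.9% kill on agar subculture of clear MIC wells, 24 h, 37°C) divided by broth microdilution MIC (24 h, 37°C). Ratio ≤2 taken as bactericidal and ≥4 as bacteriostatic.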

Escherichia coli [23] = assay: Ratio of MBC99.9 to MIC for Escherichia coli INCQS 00033 ATCC 25922; assay type: functional, ATCC 25922 INCQS 00033; in short: as §1
Pseudomonas aeruginosa [24] = assay: Ratio of MBC99.9 to MIC for Pseudomonas aeruginosa INCQS 00099 ATCC 27853; assay type: functional; in short: as §1
[25] = Hemolytic activity against human erythrocytes assessed as hemolysis at 200 ug/ml after 3 hrs by spectrophotometric analysis relative to control; assay type: ADME, cell-based, Erythrocyte; details: read-out: Activity
In short: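 Erythrocytes collected in citrate tubes, washed three times with PBS pH 7.4 by centrifugation and resuspended in PBS. Incubated with compounds at 200 µg/mL for 3 h at 37°C. Released hemoglobin was read in the supernatant at 545 nm against 1% Triton X-100 (complete lysis) and 1% DMSO (negative control). Below 10% hemolysis was taken as hemocompatible. Three independent experiments.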

Escherichia coli [26] = assay: Antimicrobial activity against Escherichia coli; assay type: functional
Escherichia coli [27] = assay: Bactericidal activity against Escherichia coli; assay type: functional
[28] = system: Staphylococcus epidermidis; assay: Antimicrobial activity against Staphylococcus epidermidis INCQS 00016 ATCC 12228 at 256 ug/ml after 24 hrs by microdilution assay; assay type: functional, organism-based; details: ATCC 12228 INCQS 00016
[29] = system: Staphylococcus epidermidis; assay: Bactericidal activity against Staphylococcus epidermidis INCQS 00016 ATCC 12228 at 256 ug/ml incubated for 24 hrs followed by transfer of microbial suspension to agar plates and measured after 24 hrs post transfer by resazurin dye-based colorimetric analysis; assay type: functional, organism-based; details: ATCC 12228 INCQS 00016; in short: as §3

SMILES | zone of inhibition at 5000 µg/mL (Enterococcus faecalis) [mm] | zone of inhibition at 5000 µg/mL (Staphylococcus aureus [1]) [mm] | zone of inhibition at 5000 µg/mL [2] [mm] | zone of inhibition at 5000 µg/mL (Staphylococcus simulans [3]) [mm] | zone of inhibition at 5000 µg/mL (Staphylococcus aureus [4]) [mm] | zone of inhibition at 5000 µg/mL (Escherichia coli [5]) [mm] | zone of inhibition at 5000 µg/mL (Proteus mirabilis) [mm] | zone of inhibition at 5000 µg/mL (Klebsiella pneumoniae) [mm] | zone of inhibition at 5000 µg/mL (Pseudomonas aeruginosa [6]) [mm] | Ratio (Staphylococcus aureus [7]) | MIC (Staphylococcus aureus [8]) [µg/mL] | MIC (Staphylococcus simulans [10]) [µg/mL] | MIC (Escherichia coli [11]) [µg/mL] | MIC (Pseudomonas aeruginosa [12]) [µg/mL] | MIC (Staphylococcus aureus [13]) [µg/mL] | MBC (Staphylococcus aureus [15]) [µg/mL] | MBC (Staphylococcus simulans [17]) [µg/mL] | MBC (Staphylococcus aureus [18]) [µg/mL] | MBC (Escherichia coli [19]) [µg/mL] | MBC (Pseudomonas aeruginosa [20]) [µg/mL] | other results
NC1=C(Br)C(=O)c2ccccc2C1=O | 0 | 10 | 12 | 17 | 16 | 8 | 0 | 0 | 14 | 1 | 64 (≈ 254 µM) | 128 (≈ 508 µM) | 64 (≈ 254 µM) | 32 (≈ 127 µM) | 64 (≈ 254 µM) | 64 (≈ 254 µM) | 128 (≈ 508 µM) | 64 (≈ 254 µM) | 64 (≈ 254 µM) | 32 (≈ 127 µM) | MIC [9]: 128 µg/mL (≈ 508 µM); Ratio [14]: 1; MBC [16]: 128 µg/mL (≈ 508 µM); Ratio (Staphylococcus simulans [21]): 1; Ratio (Staphylococcus aureus [22]): 1; Ratio (Escherichia coli [23]): 1; Ratio (Pseudomonas aeruginosa [24]): 1; hemolysis at 3 h, 200 ug/ml [25]: 10.1 to 14.4%
COC(=O)c1c(C)nc(C)c2c1C(=O)C(Br)=C(Nc1ccc(OC)cc1)C2=O |  |  |  |  |  |  |  |  |  |  |  |  |  |  |  |  |  |  |  |  | MIC (Escherichia coli [26]): 2 to 4 µg/mL (≈ 4.49 to 8.98 µM); MBC (Escherichia coli [27]): 2 to 4 µg/mL (≈ 4.49 to 8.98 µM)
COC(=O)c1c(CBr)nc(C)c2c1C(=O)C(Br)=C(Nc1ccc(Cl)cc1)C2=O |  |  |  |  |  |  |  |  |  |  |  |  |  |  |  |  |  |  |  |  | MIC (Escherichia coli [26]): 2 to 4 µg/mL (≈ 3.78 to 7.57 µM); MBC (Escherichia coli [27]): 2 to 4 µg/mL (≈ 3.78 to 7.57 µM)
NC1=C(Cl)C(=O)c2ccccc2C1=O | 0 | 12 | 21 | 14 | 20 | 10 | 0 | 0 | 15 | 1 | 64 (≈ 308 µM) | 128 (≈ 617 µM) | 128 (≈ 617 µM) | 16 (≈ 77.1 µM) | 64 (≈ 308 µM) | 64 (≈ 308 µM) | 128 (≈ 617 µM) | 64 (≈ 308 µM) | 128 (≈ 617 µM) | 16 (≈ 77.1 µM) | Ratio (Staphylococcus simulans [21]): 1; Ratio (Escherichia coli [23]): 1; Ratio (Pseudomonas aeruginosa [24]): 1; hemolysis at 3 h, 200 ug/ml [25]: 10.1 to 14.4%; Activity [28]: inactive; Activity [29]: inactive
NC1=CC(=O)c2ccccc2C1=O | 0 | 15 | 17 | 18 | 17 | 20 | 0 | 0 | 12 | 1 | 64 (≈ 370 µM) | 64 (≈ 370 µM) | 32 (≈ 185 µM) | 64 (≈ 370 µM) | 64 (≈ 370 µM) | 64 (≈ 370 µM) | 64 (≈ 370 µM) | 64 (≈ 370 µM) | 32 (≈ 185 µM) | 64 (≈ 370 µM) | MIC [9]: 128 µg/mL (≈ 739 µM); Ratio [14]: 1; MBC [16]: 128 µg/mL (≈ 739 µM); Ratio (Staphylococcus simulans [21]): 1; Ratio (Escherichia coli [23]): 1; Ratio (Pseudomonas aeruginosa [24]): 1; hemolysis at 3 h, 200 ug/ml [25]: 10.1 to 14.4%
